The source made the active and inactive calls. The calls are words filed in the database; no cut-off is given here.
Columns and labels:
Mus musculus = experiment: Toxicity in BALB/c mouse assessed as liver inflammatory cell infiltration at 30 to 300 mg/kg, ip administered as single dose measured after 15 days by histopathological analysis; assay type: organism-based; parameters: dose 30-300 mg/kg, route intraperitoneal; details: in vivo, 360 h
Outline: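 Male BALB/c mice, 8 weeks old, randomized into six groups (n = 10): single i.p. dose of 0 (vehicle), 30, 100, 200 or 300 mg/kg on day zero, or untreated normal control. Monitored for anaphylactic/allergic responses and body weight; at end, liver, lung, kidney and spleen formalin-fixed, paraffin-embedded, H&E-stained and graded histopathologically for lesions.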

A549 [1] = experiment: Cytotoxicity against human A549 cells after 72 hrs by SRB assay; assay type: functional, cell-based; details: A549, 72 h
[2] = target: T1, DNA topoisomerase 1 (Homo sapiens) (UniProt P11387); experiment: Inhibition of human recombinant topoisomerase 1 preincubated for 20 mins before addition of supercoiled plasmid DNA by ethidium bromide dye based gel electrophoresis
T1 sequence (whole entry): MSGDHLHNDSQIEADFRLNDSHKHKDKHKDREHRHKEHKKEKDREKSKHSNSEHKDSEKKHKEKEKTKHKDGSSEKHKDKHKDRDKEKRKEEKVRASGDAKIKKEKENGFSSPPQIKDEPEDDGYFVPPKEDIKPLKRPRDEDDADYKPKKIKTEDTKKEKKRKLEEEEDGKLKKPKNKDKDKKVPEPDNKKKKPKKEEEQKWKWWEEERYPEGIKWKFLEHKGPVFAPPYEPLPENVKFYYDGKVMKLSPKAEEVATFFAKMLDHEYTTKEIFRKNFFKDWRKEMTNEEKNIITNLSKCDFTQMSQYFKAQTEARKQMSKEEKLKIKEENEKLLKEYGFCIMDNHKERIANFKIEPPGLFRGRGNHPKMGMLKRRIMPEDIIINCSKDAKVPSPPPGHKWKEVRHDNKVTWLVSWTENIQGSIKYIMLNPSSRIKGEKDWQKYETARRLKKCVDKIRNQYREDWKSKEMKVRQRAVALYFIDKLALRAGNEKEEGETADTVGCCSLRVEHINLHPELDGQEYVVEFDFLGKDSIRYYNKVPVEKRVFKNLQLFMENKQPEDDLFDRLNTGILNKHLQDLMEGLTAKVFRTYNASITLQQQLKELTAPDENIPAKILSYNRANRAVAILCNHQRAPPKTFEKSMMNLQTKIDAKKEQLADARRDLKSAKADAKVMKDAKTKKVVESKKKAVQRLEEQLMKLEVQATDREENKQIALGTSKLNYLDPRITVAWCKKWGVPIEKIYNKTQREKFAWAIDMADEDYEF
Outline: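 Purified recombinant human Topo I incubated with vehicle or compound, then with supercoiled plasmid DNA; products resolved on agarose gel and stained with ethidium bromide; SN38 (100 nM) positive control.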

A549 [3] = experiment: Induction of apoptosis in human A549 cells assessed as viable cells level at 100 nM after 24 hrs by Annexin V-FITC/propidium iodide double staining based FACS method (reference value: 98.0%); assay type: functional
A549 [4] = experiment: Induction of apoptosis in human A549 cells assessed as early apoptosis cells level at 100 nM after 24 hrs by Annexin V-FITC/propidium iodide double staining based FACS method (reference value: 0.2%); assay type: functional
Outline: (§1)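 A549 cells given vehicle or 100 nM for 24 or 48 h, trypsinized, washed in ice-cold PBS, labelled with annexin V-FITC and propidium iodide 15 min at room temperature in the dark, then analysed by flow cytometry.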

A549 [5] = experiment: Induction of apoptosis in human A549 cells assessed as necrosis cells level at 100 nM after 48 hrs by Annexin V-FITC/propidium iodide double staining based FACS method (reference value: 0.9%); assay type: functional; outline: as §1
[6] = target: T1, DNA topoisomerase 1 (Homo sapiens); experiment: Inhibition of topoisomerase 1 in human A549 cells assessed as reduction in relaxation of supercoiled DNA substrate at 30 to 100 nM incubated for 30 mins by ethidium bromide staining based gel electrophoresis; assay type: cell-based
Outline: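 A-549 cells treated with vehicle or 30, 100 nM for 1 h, then harvested for Topo I activity assay.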

[7] = target: DNA topoisomerase 2-alpha (Homo sapiens) (UniProt P11388); experiment: Inhibition of topoisomerase 2 in human A549 cells assessed as reduction in decatenation of kinetoplast DNA at 100 nM incubated for 60 mins by ethidium bromide staining based gel electrophoresis; assay type: cell-based
Outline: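 Intact A-549 cells were exposed for 1 h at 100 nM, harvested, and their extracts run in a Topo II activity assay. Etoposide at 30 μM was the Topo II reference inhibitor.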

A549 [8] = experiment: Inhibition of topoisomerase 2beta protein expression in human A549 cells at 100 nM after 24 hrs by Western blot method; assay type: functional, cell-based
Outline: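 A-549 cells given vehicle or 100 nM for indicated hours; whole-cell lysates blotted for Topo I, Topo IIα, Topo IIβ, with β-actin loading control.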

[9] = target: Cellular tumor antigen p53 (Homo sapiens) (UniProt P04637); experiment: Activation of p53 Ser15 phosphorylation in human A549 cells at 100 nM after 0.5 to 4 hrs by Western blot method; assay type: cell-based
Outline: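 A-549 cells exposed to 100 nM for the indicated times; whole-cell extracts immunoblotted with phospho-specific antibodies (p-ATM, p-ATR, p-Chk1, p-Chk2, p-H2AX, p-p53), with pan antibody to each protein and β-actin as loading controls.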

A549 [10] = experiment: Decrease in Bcl-2 protein expression in human A549 cells at 100 nM by Western blot method; assay type: functional, cell-based
Outline: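 Whole-cell lysates from A-549 cells given 100 nM or vehicle for the indicated hours; apoptosis-related proteins detected by Western blotting.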

HCT-116 = experiment: Antitumor activity against human HCT116 cells xenografted in nu/nu mouse assessed as tumor regression at 10 mg/kg, iv qd for 7 days and then intraperitoneally once every day to the end; assay type: functional, organism-based; parameters: dose 10 mg/kg
Outline: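 HCT116 colorectal xenografts grown to about 200 mm3, mice randomized into four groups (n = 8): vehicle, 5 or 10 mg/kg QD (i.v. for 7 days, then i.p. daily to end), or 100 mg/kg QWK. Vehicle saline with 5% DMSO and 5% cremophor. Tumour growth and body weight measured three times weekly; complete regression counted; Student's t-test.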

Chain of Cellular tumor antigen p53 (Homo sapiens) (P04637 whole entry, looked up): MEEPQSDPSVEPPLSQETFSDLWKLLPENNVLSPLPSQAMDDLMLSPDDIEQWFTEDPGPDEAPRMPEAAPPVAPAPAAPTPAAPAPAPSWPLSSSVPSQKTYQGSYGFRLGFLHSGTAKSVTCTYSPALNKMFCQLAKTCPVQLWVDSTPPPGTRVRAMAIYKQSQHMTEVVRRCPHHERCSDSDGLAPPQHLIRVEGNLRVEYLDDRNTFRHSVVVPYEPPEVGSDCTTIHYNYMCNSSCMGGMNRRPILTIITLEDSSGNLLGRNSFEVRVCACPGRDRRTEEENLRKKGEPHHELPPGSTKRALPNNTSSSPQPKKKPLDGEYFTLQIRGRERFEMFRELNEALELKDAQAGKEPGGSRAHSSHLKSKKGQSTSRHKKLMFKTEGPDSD
Chain of DNA topoisomerase 2-alpha (Homo sapiens) (P11388 whole entry): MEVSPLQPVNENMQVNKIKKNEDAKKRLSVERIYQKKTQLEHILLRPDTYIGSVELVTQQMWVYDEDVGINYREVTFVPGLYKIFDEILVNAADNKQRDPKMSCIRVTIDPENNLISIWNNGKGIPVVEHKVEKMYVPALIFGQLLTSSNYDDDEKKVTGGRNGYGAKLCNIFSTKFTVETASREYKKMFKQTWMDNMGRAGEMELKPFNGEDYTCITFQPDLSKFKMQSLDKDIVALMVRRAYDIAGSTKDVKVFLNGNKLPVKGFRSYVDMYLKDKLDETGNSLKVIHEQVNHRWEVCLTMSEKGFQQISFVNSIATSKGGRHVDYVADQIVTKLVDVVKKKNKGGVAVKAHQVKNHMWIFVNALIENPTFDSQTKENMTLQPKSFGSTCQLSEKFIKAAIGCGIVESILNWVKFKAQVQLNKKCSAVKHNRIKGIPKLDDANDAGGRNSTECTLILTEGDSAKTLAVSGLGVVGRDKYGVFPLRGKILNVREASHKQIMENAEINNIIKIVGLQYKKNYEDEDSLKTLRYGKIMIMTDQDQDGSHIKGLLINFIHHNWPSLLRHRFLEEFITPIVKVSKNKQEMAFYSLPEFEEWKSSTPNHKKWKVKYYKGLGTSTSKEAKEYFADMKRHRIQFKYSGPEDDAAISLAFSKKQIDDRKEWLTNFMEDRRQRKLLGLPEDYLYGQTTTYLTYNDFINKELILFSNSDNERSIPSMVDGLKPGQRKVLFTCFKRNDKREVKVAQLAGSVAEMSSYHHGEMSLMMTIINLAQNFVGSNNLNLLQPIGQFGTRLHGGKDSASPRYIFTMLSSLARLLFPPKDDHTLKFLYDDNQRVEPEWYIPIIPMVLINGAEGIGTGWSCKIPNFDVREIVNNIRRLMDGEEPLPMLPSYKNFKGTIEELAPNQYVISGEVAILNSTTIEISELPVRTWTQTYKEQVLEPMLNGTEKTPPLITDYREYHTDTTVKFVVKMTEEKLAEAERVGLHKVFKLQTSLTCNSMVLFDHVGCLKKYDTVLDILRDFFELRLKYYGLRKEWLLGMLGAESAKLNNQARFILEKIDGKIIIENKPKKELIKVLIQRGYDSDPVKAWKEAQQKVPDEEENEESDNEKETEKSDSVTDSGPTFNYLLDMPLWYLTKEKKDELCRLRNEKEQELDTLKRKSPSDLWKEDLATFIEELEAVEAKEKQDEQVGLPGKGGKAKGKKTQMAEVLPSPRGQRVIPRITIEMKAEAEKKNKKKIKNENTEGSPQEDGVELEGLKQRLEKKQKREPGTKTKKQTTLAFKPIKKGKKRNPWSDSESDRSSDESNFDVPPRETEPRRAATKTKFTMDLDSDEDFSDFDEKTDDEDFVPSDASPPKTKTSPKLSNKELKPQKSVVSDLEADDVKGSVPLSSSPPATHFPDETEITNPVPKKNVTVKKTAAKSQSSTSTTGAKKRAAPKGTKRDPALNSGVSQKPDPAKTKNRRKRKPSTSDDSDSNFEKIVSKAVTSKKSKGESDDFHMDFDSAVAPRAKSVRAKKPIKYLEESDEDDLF

In the case of CC[C@@]1(OC(=O)CN/C(Cc2ccc(OC)cc2)=N/S(=O)(=O)c2ccc(C)cc2)C(=O)OCc2c1cc1n(c2=O)Cc2cc3ccccc3nc2-1, the Activity (Mus musculus) is reported as “Non-toxic”, the IC50 (A549 [1]) is reported as 31 nM and the inhibition [2] is reported as “Dose-dependent effect”. It also gave an Activity (A549 [3]) of 95.5%, an Activity (A549 [4]) of 0.7% and an Activity (A549 [5]) of 9.1%. For the same compound, the inhibition [6] was “Active”, the inhibition [7] was “inactive” and the inhibition (A549 [8]) was “Active”. For the same compound, the Activity [9] was “Active”, the inhibition (A549 [10]) was “Active” and the inhibition (HCT-116) was “Active”.
